Measured values published in ChEMBL document CHEMBL6177937, “Design, synthesis, and biological evaluation of novel thiazole derivatives as PI3K/mTOR dual inhibitors” (RSC Med Chem, 2024).

Tests used:
[1] = system: Panel NCI-60 (60 carcinoma cell lines); experiment: Antiproliferative activity against human NCI-60 cells assessed as growth inhibition at 10 uM measured after 48 hrs by SRB assay relative to control; format: functional; conditions: read-out: GI
In short: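 NCI screen: cells seeded at […] per well and preincubated 24 h (37°C, 5% CO2). Compound stocks in DMSO, tested at a single 10 μM. Exposure 48 h. Adherent cells fixed with cold TCA (10% final), suspension cells with 16% TCA. SRB stain read at 515 nm. Percent growth inhibition reported against time-zero and untreated controls.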

CCRF-CEM = experiment: Growth inhibition of human CCRF-CEM cells measured after 48 hrs by SRB assay; format: functional
In short: (§1)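 NCI 60-line format with five concentrations (10-fold or ½-log serial dilutions) from DMSO stocks in medium with 50 μg/mL gentamicin. Cells preincubated 24 h, then exposed 48 h at 37°C, 5% CO2. Time-zero plates TCA-fixed. SRB absorbance read at 515 nm. GI50 taken from [(Ti−Tz)/(C−Tz)]×100 = 50. Out-of-range values are expressed as > or < the highest or lowest concentration tested.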

K562 = experiment: Growth inhibition of human K562 cells measured after 48 hrs by SRB assay; format: functional; in short: as §1
EKVX = experiment: Growth inhibition of human EKVX cells measured after 48 hrs by SRB assay; format: functional; in short: as §1
HOP-62 = experiment: Growth inhibition of human HOP-62 cells measured after 48 hrs by SRB assay; format: functional; in short: as §1
NCI-H226 = experiment: Growth inhibition of human NCI-H226 cells measured after 48 hrs by SRB assay; format: functional; in short: as §1
NCI-H322M = experiment: Growth inhibition of human NCI-H322M cells measured after 48 hrs by SRB assay; format: functional; in short: as §1
COLO 205 = experiment: Growth inhibition of human COLO 205 cells measured after 48 hrs by SRB assay; format: functional; in short: as §1
HCT-116 = experiment: Growth inhibition of human HCT-116 cells measured after 48 hrs by SRB assay; format: functional; in short: as §1
SF-268 = experiment: Growth inhibition of human SF-268 cells measured after 48 hrs by SRB assay; format: functional
In short: (§2)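 NCI 60-line SRB screen: cells seeded […], grown 24 h at 37°C, 5% CO2, then exposed 48 h to five concentrations (10-fold or ½-log dilutions from DMSO stock). Adherent cells fixed with cold TCA (final 10%), suspension cells with 80% TCA (final 16%); SRB stained, read at 515 nm. GI50 from time-zero, control and treated absorbances.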

SF-539 = experiment: Growth inhibition of human SF-539 cells measured after 48 hrs by SRB assay; format: functional; in short: as §2
SNB-19 = experiment: Growth inhibition of human SNB-19 cells measured after 48 hrs by SRB assay; format: functional; in short: as §2
MDA-MB-435 = experiment: Growth inhibition of human MDA-MB-435 cells measured after 48 hrs by SRB assay; format: functional; in short: as §1
SK-MEL-5 = experiment: Growth inhibition of human SK-MEL-5 cells measured after 48 hrs by SRB assay; format: functional; in short: as §2
UACC-62 = experiment: Growth inhibition of human UACC-62 cells measured after 48 hrs by SRB assay; format: functional; in short: as §2
IGROV-1 = experiment: Growth inhibition of human IGROV-1 cells measured after 48 hrs by SRB assay; format: functional; in short: as §1
OVCAR-3 = experiment: Growth inhibition of human OVCAR-3 cells measured after 48 hrs by SRB assay; format: functional; in short: as §1
OVCAR-5 = experiment: Growth inhibition of human OVCAR-5 cells measured after 48 hrs by SRB assay; format: functional; conditions: for CC50: read-out: LC50 (the source's name); in short: as §1
NCI/ADR-RES = experiment: Growth inhibition of human NCI/ADR-RES cells measured after 48 hrs by SRB assay; format: functional; in short: as §1
ACHN = experiment: Growth inhibition of human ACHN cells measured after 48 hrs by SRB assay; format: functional; in short: as §1
RXF 393 = experiment: Growth inhibition of human RXF 393 cells measured after 48 hrs by SRB assay; format: functional; in short: as §2
UO-31 = experiment: Growth inhibition of human UO-31 cells measured after 48 hrs by SRB assay; format: functional; conditions: for CC50: read-out: LC50 (the source's name); in short: as §2
PC-3 = experiment: Growth inhibition of human PC-3 cells measured after 48 hrs by SRB assay; format: functional; in short: as §2
MCF7 = experiment: Growth inhibition of human MCF7 cells measured after 48 hrs by SRB assay; format: functional; in short: as §1
MDA-MB-231 = experiment: Growth inhibition of human MDA-MB-231 cells measured after 48 hrs by SRB assay; format: functional; in short: as §1
Hs-578T = experiment: Growth inhibition of human Hs-578T cells measured after 48 hrs by SRB assay; format: functional; conditions: for CC50: read-out: LC50 (the source's name); in short: as §1
BT-549 = experiment: Growth inhibition of human BT-549 cells measured after 48 hrs by SRB assay; format: functional; in short: as §1
[2] = Cytotoxicity against human PCS-800-017 cells assessed as reduction in cell viability measured after 24 hrs by MTT assay; format: toxicity, cell-based
In short: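 MTT viability with 24 h incubation in 96-well plates. Five semi-log concentrations from 0.01 to 100 μM. Formazan absorbance read at 570 nm, with 690 nm background subtracted. Run in triplicate. IC50 obtained by sigmoidal dose-response fitting. Cells are leukemia HL-60(TB) and normal lymphocytes (PCS-800-017).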

[3] = Selectivity index, ratio of IC50 for human PCS-800-017 cells to IC50 for human HL-60 cells; format: toxicity; conditions: PCS-800-017 cells and HL-60 cells, read-out: Ratio IC50
[4] = molecular target: Serine/threonine-protein kinase mTOR (Homo sapiens, UniProt P42345); experiment: Inhibition of recombinant human N-terminal FLAG-tagged mTOR (1362 to end residues) expressed in baculovirus infected Sf21 insect cells using ULight-4E-BP1 as substrate measured after 30 mins by LANCE ultra assay
HL-60 [5] = experiment: Induction of apoptosis in human HL-60 cells assessed as increase in total apoptotic cells measured after 24 hrs by Annexin-V/propidium iodide staining based flow cytometry relative to control; format: functional
HL-60 [6] = experiment: Induction of apoptosis in human HL-60 cells assessed as early apoptotic cells measured after 24 hrs by Annexin-V/propidium iodide staining based flow cytometry (reference value: 0.61%); format: functional

O=[N+]([O-])c1cc(/C=N/Nc2nc(-c3ccc(Cl)cc3)cs2)ccc1Cl
inhibition of growth at 10 µM [1]: 66% | GI50 (CCRF-CEM): 3.62 µM | TGI (CCRF-CEM): 52.9 µM | GI50 (K562): 5.86 µM | TGI (K562): 66.4 µM | GI50 (EKVX): 10.3 µM | TGI (EKVX): 22.9 µM | GI50 (HOP-62): 8.87 µM | TGI (HOP-62): 22.4 µM | GI50 (NCI-H226): 4.21 µM | TGI (NCI-H226): 32.6 µM | GI50 (NCI-H322M): 3.23 µM | TGI (NCI-H322M): 13.7 µM | GI50 (COLO 205): 15.4 µM | TGI (COLO 205): 29.7 µM | GI50 (HCT-116): 16.3 µM | TGI (HCT-116): 36.6 µM | GI50 (SF-268): 8.44 µM | TGI (SF-268): 31.8 µM | GI50 (SF-539): 16.3 µM | TGI (SF-539): 31.1 µM | GI50 (SNB-19): 10.5 µM | TGI (SNB-19): 24.2 µM | GI50 (MDA-MB-435): 23.2 µM | TGI (MDA-MB-435): 98.3 µM | GI50 (SK-MEL-5): 10.3 µM | TGI (SK-MEL-5): 24.5 µM | GI50 (UACC-62): 11.1 µM | TGI (UACC-62): 26 µM | GI50 (IGROV-1): 13.6 µM | TGI (IGROV-1): 37.4 µM | GI50 (OVCAR-3): 1.73 µM | TGI (OVCAR-3): 3.13 µM | GI50 (OVCAR-5): 23 µM | TGI (OVCAR-5): 78.2 µM | CC50 (OVCAR-5): > 100 µM | GI50 (NCI/ADR-RES): 16.8 µM | TGI (NCI/ADR-RES): 41.5 µM | GI50 (ACHN): 15.1 µM | TGI (ACHN): 28.4 µM | GI50 (RXF 393): 11.9 µM | TGI (RXF 393): 30.6 µM | GI50 (UO-31): 8.46 µM | TGI (UO-31): 20.7 µM | CC50 (UO-31): 45.5 µM | GI50 (PC-3): 1.91 µM | TGI (PC-3): 4.46 µM | GI50 (MCF7): 1.79 µM | TGI (MCF7): 3.81 µM | GI50 (MDA-MB-231): 17.4 µM | TGI (MDA-MB-231): 42.6 µM | GI50 (Hs-578T): 2.36 µM | TGI (Hs-578T): 6.14 µM | CC50 (Hs-578T): > 100 µM | GI50 (BT-549): 14.5 µM | TGI (BT-549): 40.4 µM | IC50 at 24 h [2]: 22.7 µM | selectivity ratio [3]: 9.9 | IC50 [4]: 0.896 µM | fold change (FC) (HL-60 [5]): 19.9 | Activity (HL-60 [6]): 23.62%

CCOc1cc(/C=N/Nc2nc(-c3cccc([N+](=O)[O-])c3)cs2)ccc1O
inhibition of growth at 10 µM [1]: 112% | GI50 (CCRF-CEM): 2.03 µM | TGI (CCRF-CEM): 29.6 µM | GI50 (K562): 3.05 µM | TGI (K562): 34.3 µM | GI50 (EKVX): 3.17 µM | TGI (EKVX): 16.4 µM | GI50 (HOP-62): 2.51 µM | TGI (HOP-62): 6.92 µM | GI50 (NCI-H226): 2.36 µM | TGI (NCI-H226): 6.22 µM | GI50 (NCI-H322M): 4.32 µM | TGI (NCI-H322M): 16.9 µM | GI50 (COLO 205): 16.4 µM | TGI (COLO 205): 38.7 µM | GI50 (HCT-116): 2.34 µM | TGI (HCT-116): 5.83 µM | GI50 (SF-268): 3.45 µM | TGI (SF-268): 27.4 µM | GI50 (SF-539): 1.78 µM | TGI (SF-539): 4.15 µM | GI50 (SNB-19): 3.35 µM | TGI (SNB-19): 20.8 µM | GI50 (MDA-MB-435): 2.7 µM | TGI (MDA-MB-435): 9.14 µM | GI50 (SK-MEL-5): 2.73 µM | TGI (SK-MEL-5): 9.14 µM | GI50 (UACC-62): 2.39 µM | TGI (UACC-62): 6.56 µM | GI50 (IGROV-1): 2.46 µM | TGI (IGROV-1): 7.23 µM | GI50 (OVCAR-3): 2.31 µM | TGI (OVCAR-3): 4.43 µM | GI50 (OVCAR-5): 3.79 µM | TGI (OVCAR-5): 16.2 µM | CC50 (OVCAR-5): 51.3 µM | GI50 (NCI/ADR-RES): 2.72 µM | TGI (NCI/ADR-RES): 8.59 µM | GI50 (ACHN): 3.22 µM | TGI (ACHN): 11.6 µM | GI50 (RXF 393): 1.89 µM | TGI (RXF 393): 4.82 µM | GI50 (UO-31): 2.29 µM | TGI (UO-31): 8.85 µM | CC50 (UO-31): > 100 µM | GI50 (PC-3): 2.54 µM | TGI (PC-3): 11.4 µM | GI50 (MCF7): 2.86 µM | TGI (MCF7): 10.9 µM | GI50 (MDA-MB-231): 1.78 µM | TGI (MDA-MB-231): 3.88 µM | GI50 (Hs-578T): 3.38 µM | TGI (Hs-578T): 39.2 µM | CC50 (Hs-578T): > 100 µM | GI50 (BT-549): 2.84 µM | TGI (BT-549): 8.12 µM | IC50 at 24 h [2]: 28.6 µM | selectivity ratio [3]: 12.3 | IC50 [4]: 0.221 µM | fold change (FC) (HL-60 [5]): 23.07 | Activity (HL-60 [6]): 31.19%
